≈ marks a conversion by molar mass, not a printed value.
What was measured:
[1] = Antifungal activity against Exserohilum turcicum after 4 to 14 days by serial dilution method; type: functional; settings: Setosphaeria turcica
Procedure, shortened: (§1)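 Fungal strains kept on potato dextrose agar. Antifungal activity tested following NCCLS recommendations, with MIC values as the read-out. Prochloraz served as positive control.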

[2] = Antifungal activity against Ceratocystis paradoxa moreau after 4 to 14 days by serial dilution method; type: functional; settings: Thielaviopsis; procedure, shortened: as §1
[3] = Antifungal activity against Phytophthora parasitica var. nicotianae after 4 to 14 days by serial dilution method; type: functional; procedure, shortened: as §1
[4] = Cytotoxicity against human HeLa cells assessed as decrease in cell viability after 6 days by MTT assay; type: functional, cell-based; settings: 144 h
Procedure, shortened: (§2)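 Cell lines from College of Pharmacy, Hebei University, grown in DMEM with 5% fetal bovine serum at 37 °C under 5% CO2. Viability read by MTT method, IC50 values derived. Epirubicin served as positive control.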

Alternaria citri = test: Antifungal activity against Alternaria citri after 4 to 14 days by serial dilution method; type: functional
Procedure, shortened: (§3)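 Fungus maintained on potato dextrose agar. Antifungal activity determined as MIC following NCCLS (National […] for Clinical Laboratory Standards) recommendations, with prochloraz as the reference antifungal.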

[5] = Antifungal activity against Diaporthe medusaea nitschke after 4 to 14 days by serial dilution method; type: functional; settings: Diaporthe rudis; procedure, shortened: as §1
Colletotrichum truncatum = test: Antifungal activity against Colletotrichum capsici after 4 to 14 days by serial dilution method; type: functional; procedure, shortened: as §1
Alternaria brassicicola = test: Antifungal activity against Alternaria brassicicola after 4 to 14 days by serial dilution method; type: functional; procedure, shortened: as §1
[6] = Cytotoxicity against human A549 cells assessed as decrease in cell viability after 6 days by MTT assay; type: functional, cell-based; settings: A549, 144 h; procedure, shortened: as §2
[7] = Cytotoxicity against human MCF7 cells assessed as decrease in cell viability after 6 days by MTT assay; type: functional, cell-based; settings: MCF7, 144 h; procedure, shortened: as §2
[8] = Antifungal activity against Bipolaris oryzae after 4 to 14 days by serial dilution method; type: functional; procedure, shortened: as §3
[9] = Antifungal activity against Pestallozzia theae after 4 to 14 days by serial dilution method; type: functional; procedure, shortened: as §1

## COC1=CC(=O)C[C@H]2CC(=O)c3cccc(O)c3[C@@]12O
[1]
  MIC: > 400 µM
[2]
  MIC: > 400 µM
[3]
  MIC: > 400 µM
[4]
  IC50: > 10 µM
Alternaria citri
  MIC: > 400 µM
[5]
  MIC: > 400 µM
Colletotrichum truncatum
  MIC: > 400 µM
Alternaria brassicicola
  MIC: > 400 µM
[6]
  IC50: > 10 µM
[7]
  IC50: > 10 µM
[8]
  MIC: > 400 µM
[9]
  MIC: > 400 µM

## COc1cc(O)c2c(c1)CCc1cc(O)c(-c3c(OC)cc4c(c3O)-c3ccc(O)cc3CC4)cc1-2
[1]
  MIC: > 400 µM
[2]
  MIC: > 400 µM
[3]
  MIC: > 400 µM
[4]
  IC50: > 10 µM
Alternaria citri
  MIC: > 400 µM
[5]
  MIC: > 400 µM
Colletotrichum truncatum
  MIC: > 400 µM
Alternaria brassicicola
  MIC: > 400 µM
[6]
  IC50: > 10 µM
[7]
  IC50: > 10 µM
[8]
  MIC: > 400 µM
[9]
  MIC: > 400 µM

## COc1cc(O)cc(CCc2ccccc2)c1
[1]
  MIC: 110 µM (≈ 25 µg/mL)
[2]
  MIC: 110 µM (≈ 25 µg/mL)
[3]
  MIC: 219 µM (≈ 50.1 µg/mL)
[4]
  IC50: > 10 µM
Alternaria citri
  MIC: 110 µM (≈ 25 µg/mL)
[5]
  MIC: 219 µM (≈ 50.1 µg/mL)
Colletotrichum truncatum
  MIC: 110 µM (≈ 25 µg/mL)
Alternaria brassicicola
  MIC: > 400 µM
[6]
  IC50: > 10 µM
[7]
  IC50: > 10 µM
[8]
  MIC: 110 µM (≈ 25 µg/mL)
[9]
  MIC: 219 µM (≈ 50.1 µg/mL)
